Substrate in data set [1]: N#CCC(=O)NC(Cc1ccccc1)C(=O)NC(Cc1ccccc1)C(=O)O
Put plainly: Michaelis-Menten constant determined for Neutral endopeptidase (NEP). The procedure, abridged:
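Recombinant human NEP from CHO cells (>99% pure), 0.5 μM in 50 mM HEPES pH 7.4 with 10% p-dioxane, incubated at 25 °C with inactivator at 0.5–7.5 μM final. Aliquots diluted 1:100 into DAGNPG assay solution (50 mM Tris pH 7.4, 37 °C), fluorescence read at ex 342/em 562 nm. Pseudo-first-order kobs plotted double-reciprocally against inactivator concentration to give kinact and Km.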

Substrate in data set [2]: N#CCC(=O)CC(Cc1ccccc1)C(=O)NC(Cc1ccccc1)C(=O)O
Substrate in data set [3]: N#CCC(=O)NC(Cc1ccccc1)C(=O)NC(Cc1ccccc1)C(=O)O
Put plainly: Michaelis-Menten constant determined for Angiotensin I converting enzyme.

B1: Neprilysin (Homo sapiens), P08473 (protein)
chain: MGKSESQMDITDINTPKPKKKQRWTPLEISLSVLVLLLTIIAVTMIALYATYDDGICKSSDCIKSAARLIQNMDATTEPCTDFFKYACGGWLKRNVIPETSSRYGNFDILRDELEVVLKDVLQEPKTEDIVAVQKAKALYRSCINESAIDSRGGEPLLKLLPDIYGWPVATENWEQKYGASWTAEKAIAQLNSKYGKKVLINLFVGTDDKNSVNHVIHIDQPRLGLPSRDYYECTGIYKEACTAYVDFMISVARLIRQEERLPIDENQLALEMNKVMELEKEIANATAKPEDRNDPMLLYNKMTLAQIQNNFSLEINGKPFSWLNFTNEIMSTVNISITNEEDVVVYAPEYLTKLKPILTKYSARDLQNLMSWRFIMDLVSSLSRTYKESRNAFRKALYGTTSETATWRRCANYVNGNMENAVGRLYVEAAFAGESKHVVEDLIAQIREVFIQTLDDLTWMDAETKKRAEEKALAIKERIGYPDDIVSNDNKLNNEYLELNYKEDEYFENIIQNLKFSQSKQLKKLREKVDKDEWISGAAVVNAFYSSGRNQIVFPAGILQPPFFSAQQSNSLNYGGIGMVIGHEITHGFDDNGRNFNKDGDLVDWWTQQSASNFKEQSQCMVYQYGNFSWDLAGGQHLNGINTLGENIADNGGLGQAYRAYQNYIKKNGEEKLLPGLDLNHKQLFFLNFAQVWCGTYRPEYAVNSIKTDVHSPGNFRIIGTLQNSAEFSEAFHCRKNSYMNPEKKCRVW
Turning to B1, the Km came to 2.38 mM in data set [1] and 5.1 mM in data set [2].

B2: Angiotensin-converting enzyme (Rattus norvegicus), P47820 (protein)
chain: MGAASGQRGRWPLSPPLLMLSLLLLLLLPPSPAPALDPGLQPGNFSADEAGAQLFADSYNSSAEVVMFQSTAASWAHDTNITEENARLQEEAALINQEFAEVWGKKAKELYESIWQNFTDQKLRRIIGSVQTLGPANLPLTQRLQYNSLLSNMSRIYSTGKVCFPNKTATCWSLDPELTNILASSRNYAKVLFAWEGWHDAVGIPLRPLYQDFTALSNEAYRQDGFSDTGAYWRSWYESPSFEESLEHLYHQVEPLYLNLHAFVRRALHRRYGDKYINLRGPIPAHLLGDMWAQSWENIYDMVVPFPDKPNLDVTSTMVQKGWNATHMFRVAEEFFTSLGLSPMPPEFWAESMLEKPADGREVVCHASAWDFYNRKDFRIKQCTRVTMDQLSTVHHEMGHVQYYLQYKDLHVSLRRGANPGFHEAIGDVLALSVSTPAHLHKIGLLDRVANDIESDINYLLKMALEKIAFLPFGYLVDQWRWGVFSGRTPPSRYNYDWWYLRTKYQGICPPVARNETHFDAGAKFHIPSVTPYIRYFVSFVLQFQFHQALCKEAGHQGPLHQCDIYQSTKAGAKLQQVLQAGCSRPWQEVLKDLVGSDALDASALMEYFQPVSQWLQEQNQRNGEVLGWPEYQWRPPLPDNYPEGIDLETDEAKANRFVEEYDRTAKVLWNEYAEANWHYNTNITIEGSKILLQKNKEVSNHTLKYGTWAKTFDVSNFQNSTIKRIIKKVQNVDRAVLPPNELEEYNQILLDMETTYSVANVCYTNGTCLSLEPDLTNIMATSRKYEELLWVWKSWRDKVGRAILPFFPKYVDFSNKIAKLNGYSDAGDSWRSSYESDDLEQDLEKLYQELQPLYLNLHAYVRRSLHRHYGSEYINLDGPIPAHLLGNMWAQTWSNIYDLVAPFPSAPSIDATEAMIKQGWTPRRIFKEADNFFTSLGLLPVPPEFWNKSMLEKPTDGREVVCHASAWDFYNGKDFRIKQCTSVNMEELVIAHHEMGHIQYFMQYKDLPVTFREGANPGFHEAIGDVLALSVSTPKHLHSLNLLSSEGSGYEHDINFLMKMALDKIAFIPFSYLIDQWRWRVFDGSITKENYNQEWWSLRLKYQGLCPPVPRSQGDFDPGSKFHVPANVPYIRYFISFIIQFQFHEALCRAAGHTGPLYKCDIYQSKEAGKLLADAMKLGYSKQWPEAMKIITGQPNMSASAIMNYFKPLTEWLVTENRRHGETLGWPEYTWTPNTARAEGSLPESSRVNFLGMYLEPQQARVGQWVLLFLGVALLVATVGLAHRLYNIHNHHSLRRPHRGPQFGSEVELRHS
B2: the Km in data set [3] was determined as 10.5 mM.

For the origin of these results see ChEMBL document CHEMBL1126768, “A mechanism-based inactivation study of neutral endopeptidase 24.11” (J Med Chem, 1993).
